Assay results of several laboratories.
Lines come from different studies, so protocols differ.
Target: Acetylcholinesterase (ACHE, Homo sapiens, UniProt P22303)
Observed: enzyme activity
Action: inhibitor

COc1cc(-c2nc3ccccc3s2)cc(NC(C)=O)c1OCC(=O)N[C@H](C(=O)O)C(C)C
IC50 (Ellman): > 271000 nM

CC(C)c1cc2c(c(O)c1O)[C@@]13CCCC(C)(C)[C@@H]1[C@H](OC3=O)[C@H]2O
IC50: 0.734 nM

COc1cc(-c2nc3ccccc3s2)cc2c1OCC(=O)N2CC(=O)N[C@@H](C)C(=O)O
IC50 (Ellman): > 290000 nM

O=c1cc(CSc2ccc(N=Cc3ccc([N+](=O)[O-])cc3)cc2)occ1O
IC50 (Ellman): 8380 nM

CC(C)c1cc2c(c(O)c1O)[C@@]13CCCC(C)(C)[C@@H]1C[C@@H]2OC3=O
IC50: 0.81 nM

O=c1cc(CSc2ccc(N=Cc3ccc(Cl)cc3)cc2)occ1O
IC50 (Ellman): 1330 nM

Cc1cccc(C)c1NC(=O)CSc1nnc(COc2ccc3ccccc3c2)n1-c1ccccc1
IC50 (Ellman): 1010 nM

COc1cc(-c2nc3ccccc3s2)cc2c1OCC(=O)N2CC(=O)N[C@@H](Cc1ccccc1)C(=O)O
IC50 (Ellman): > 247000 nM

Cc1cc(C)cc(NC(=O)CSc2nnc(COc3ccc4ccccc4c3)n2-c2ccccc2)c1
IC50 (Ellman): 1120 nM

O=c1cc(CSc2ccc(N=Cc3cccc(O)c3)cc2)occ1O
IC50 (Ellman): 3640 nM

Cc1ccc(NC(=O)CSc2nnc(COc3ccc4ccccc4c3)n2-c2ccccc2)cc1C
IC50 (Ellman): 778 nM

CC(=O)c1c(C)c2cnc(Nc3ccc(C4CCN(CCS(C)(=O)=O)CC4)cn3)nc2n(C2CCCC2)c1=O
IC50: 250 nM

O=c1cc(CSc2ccc(N=Cc3cccc(Br)c3)cc2)occ1O
IC50 (Ellman): 5580 nM

CC[C@@H](C)[C@H](NC(=O)CN1C(=O)COc2c(OC)cc(-c3nc4ccccc4s3)cc21)C(=O)O
IC50 (Ellman): > 265000 nM

O=c1cc(CSc2ccc(N=Cc3ccccc3F)cc2)occ1O
IC50 (Ellman): 4100 nM

CCOc1ccc(NC(=O)CSc2nnc(COc3ccc4ccccc4c3)n2-c2ccccc2)cc1
IC50 (Ellman): 815 nM
